# Test results taken from PubChem BioAssay AID492966 (Southern Research Specialized Biocontainment Screening …, 2010).
# Active and inactive are the calls of the source.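 The calls were made as follows: active = compounds that block at least half of the virus-caused cell damage; inactive = the rest.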
# Tested on: HEp-2 RSV Long CPE inhibition, luminescence
# Assay: RSV cytopathic effect inhibition in HEp-2, dose response, cell-based, RSV Long, luminescence, synthesized compounds, set 3 (AID 492966)
# How it was run: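 Assay system: RSV Long-infected HEp-2 cells / Probe or stimulus: RSV Long, MOI 0.45 / Doses: 8-point twofold series, 50 to 0.39 µM final, 0.5% DMSO / Timing: compound and virus exposure six days at 37 °C / Detection: luminescence-based cytopathic effect measurement / Evaluation: % CPE inhibition and IC50 from bounded 4-parameter fit / Replication: each concentration tested in triplicate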
row,IC50,SMILES
1,> 50 µM (inactive),O=C(Nc1ccc(Cl)cc1Cl)[C@@H]1CCCN1S(=O)(=O)c1cccc2cccnc12
2,> 50 µM (inactive),Cc1ccc(NC(=O)[C@@H]2CCCN2S(=O)(=O)c2cccc3cccnc23)cc1
3,16.5 µM,Cc1ccccc1NC(=O)[C@@H]1CCCN1S(=O)(=O)c1cccc2cccnc12
